In ChEMBL document CHEMBL4393678, “Novel Tetrahydroquinazolinamines as Selective Histamine 3 Receptor Antagonists for the Treatment of Obesity” (J Med Chem, 2019):
Active and inactive are the calls of the source. No cut-off for these calls is given here.

Tests used:
[1] = Ratio of AUClast in C57BL/6J mouse brain assessed as 4-(2-Amino-8-methyl-5,6,7,8-tetrahydroquinazolin-4-yl)phenol level to AUClast in C57BL/6J mouse brain; format: ADME, tissue-based; conditions: in vivo
Outline: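 Male C57BL/6J mice (6–8 weeks) were fasted 12–16 h, then given a single oral dose of 20 mg/kg as a 2.5 mg/mL suspension in 1% gum acacia/water (n=5 per time point). Serum and brain (homogenised 1:6 in PBS) were sampled up to 24 h. Parent and demethylated metabolite were measured by LC-MS/MS (range 0.25–200 ng/mL). AUC ran to the last observation.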

[2] = target: T1, G-protein coupled bile acid receptor 1 (Homo sapiens) (UniProt Q8TDU6); experiment: Agonist activity at Gs-coupled GPBAR1 (unknown origin) expressed in HEK293T cells assessed as inhibition of forskolin-stimulated cAMP accumulation preincubated for 10 to 15 followed by forskolin-stimulation by Glo-sensor assay; format: functional, cell-based
T1 sequence (whole entry): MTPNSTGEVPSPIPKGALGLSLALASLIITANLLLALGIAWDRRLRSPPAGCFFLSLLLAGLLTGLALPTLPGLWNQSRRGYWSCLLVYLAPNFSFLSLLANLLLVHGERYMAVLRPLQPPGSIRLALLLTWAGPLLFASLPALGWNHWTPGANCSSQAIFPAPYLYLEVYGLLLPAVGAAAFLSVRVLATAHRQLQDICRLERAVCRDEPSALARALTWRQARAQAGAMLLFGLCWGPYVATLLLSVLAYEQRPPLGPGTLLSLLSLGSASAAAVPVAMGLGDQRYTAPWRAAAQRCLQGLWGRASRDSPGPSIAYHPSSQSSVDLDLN

[3] = Apparent volume of distribution in C57BL/6J mouse brain at 20 mg/kg, po by LC-MS/MS analysis; format: ADME, organism-based
Outline: (§1)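 Male C57BL/6J mice (6-8 weeks, 20 ± 5 g) fasted overnight (12-16 h) got a single 20 mg/kg oral dose as 2.5 mg/mL suspension in 1% w/v gum acacia; n=5 per time point. Serum and brain (PBS homogenate 1:6 w/v) sampled up to 24 h. Parent and demethylated metabolite quantified by LC-MS/MS after liquid-liquid extraction (C18, MRM, phenacetin internal standard; linear 0.25-200 ng/mL). Two-compartment open model fit.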

[4] = Cmax in C57BL/6J mouse serum assessed as 4-(2-Amino-8-methyl-5,6,7,8-tetrahydroquinazolin-4-yl)phenol level at 20 mg/kg, po by LC-MS/MS analysis; format: ADME, organism-based; set-up: dose 20 mg/kg, route oral; conditions: in vivo; outline: as §1
[5] = target: T2, 5-hydroxytryptamine receptor 2C (Homo sapiens) (UniProt P28335); experiment: Agonist activity at 5HT2CR (unknown origin) expressed in HEK293 cells harboring luc2P/NFAT-RE plasmid at 10 uM after 6 to 8 hrs by luciferase reporter gene assay; format: cell-based
T2 sequence (whole entry): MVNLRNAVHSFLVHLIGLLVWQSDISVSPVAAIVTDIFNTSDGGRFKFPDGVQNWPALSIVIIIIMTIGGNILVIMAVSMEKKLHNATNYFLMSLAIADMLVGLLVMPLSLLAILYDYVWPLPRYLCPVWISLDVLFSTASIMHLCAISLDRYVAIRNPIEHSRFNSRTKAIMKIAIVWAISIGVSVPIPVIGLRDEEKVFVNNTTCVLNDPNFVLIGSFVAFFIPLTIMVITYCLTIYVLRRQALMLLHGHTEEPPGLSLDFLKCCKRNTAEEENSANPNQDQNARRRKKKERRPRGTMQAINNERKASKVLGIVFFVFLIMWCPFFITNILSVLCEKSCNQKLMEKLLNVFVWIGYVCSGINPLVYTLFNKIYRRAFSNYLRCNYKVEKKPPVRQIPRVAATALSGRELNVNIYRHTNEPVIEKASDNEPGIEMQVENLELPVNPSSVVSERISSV
Outline: (§2)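 NFAT-RE luciferase assay in HEK293T cells transiently co-transfected with luc2P/NFAT-RE plasmid and receptor plasmid. Cells plated in DMEM and incubated overnight at 37 °C, 5% CO₂. Compounds and reference ligands applied for 6-8 h. Luciferase read after adding Bright-Glo substrate (1 mg/ml final).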

[6] = Half life in C57BL/6J mouse brain assessed as 4-(2-Amino-8-methyl-5,6,7,8-tetrahydroquinazolin-4-yl)phenol level at 20 mg/kg, po by LC-MS/MS analysis; format: ADME, organism-based; conditions: in vivo; outline: as §1
[7] = Apparent volume of distribution in C57BL/6J mouse serum at 20 mg/kg, po by LC-MS/MS analysis; format: ADME, organism-based; outline: as §1
[8] = target: Voltage-gated inwardly rectifying potassium channel KCNH2 (Homo sapiens, UniProt Q12809); experiment: Inhibition of tracer Red binding to human ERG expressed in membranes up to 10 uM after 3 hrs by fluorescence polarization assay
Chain of Voltage-gated inwardly rectifying potassium channel KCNH2 (Q12809 whole entry): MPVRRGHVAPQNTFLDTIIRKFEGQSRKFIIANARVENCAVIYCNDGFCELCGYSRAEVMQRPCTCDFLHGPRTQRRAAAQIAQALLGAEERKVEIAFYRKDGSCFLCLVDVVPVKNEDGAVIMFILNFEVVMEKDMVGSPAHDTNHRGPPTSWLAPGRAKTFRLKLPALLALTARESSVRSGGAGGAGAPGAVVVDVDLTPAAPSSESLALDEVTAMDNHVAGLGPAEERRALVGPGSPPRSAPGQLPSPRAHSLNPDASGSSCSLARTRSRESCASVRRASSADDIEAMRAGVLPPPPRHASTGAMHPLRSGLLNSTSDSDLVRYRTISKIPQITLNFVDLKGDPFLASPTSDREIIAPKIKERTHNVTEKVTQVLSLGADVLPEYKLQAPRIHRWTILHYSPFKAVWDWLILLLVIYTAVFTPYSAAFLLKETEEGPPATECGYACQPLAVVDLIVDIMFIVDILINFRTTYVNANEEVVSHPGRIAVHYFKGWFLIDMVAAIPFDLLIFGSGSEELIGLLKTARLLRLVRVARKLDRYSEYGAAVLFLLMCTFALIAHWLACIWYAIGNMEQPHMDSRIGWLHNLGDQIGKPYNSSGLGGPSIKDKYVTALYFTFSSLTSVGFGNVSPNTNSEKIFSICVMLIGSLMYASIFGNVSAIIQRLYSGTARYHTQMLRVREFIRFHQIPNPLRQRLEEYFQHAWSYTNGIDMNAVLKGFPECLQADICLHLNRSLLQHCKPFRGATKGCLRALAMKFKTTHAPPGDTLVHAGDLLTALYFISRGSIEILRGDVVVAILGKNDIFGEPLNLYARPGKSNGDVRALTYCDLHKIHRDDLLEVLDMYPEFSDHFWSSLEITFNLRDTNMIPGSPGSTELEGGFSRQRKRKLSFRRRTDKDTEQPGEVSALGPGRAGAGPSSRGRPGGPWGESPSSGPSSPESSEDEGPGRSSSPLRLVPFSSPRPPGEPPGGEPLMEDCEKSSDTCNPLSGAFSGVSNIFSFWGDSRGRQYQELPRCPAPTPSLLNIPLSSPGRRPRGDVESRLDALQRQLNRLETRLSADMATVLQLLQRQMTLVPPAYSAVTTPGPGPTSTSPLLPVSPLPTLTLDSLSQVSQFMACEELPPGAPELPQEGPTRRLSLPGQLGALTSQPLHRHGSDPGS

Mus musculus = experiment: Anti-obesity activity in 16 hrs fasted high fat diet-induced obese C57BL/6J mouse model assessed as change in blood glucose level at 10 to 20 mg/kg, po treated prior to glucose addition measured after 15 to 120 mins by IPGTT; format: functional, organism-based
Outline: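 Mice fasted 16 h; baseline tail-vein glucose read by glucometer. Glucose given i.p. at 2 g/kg (C57BL/6J) or 1 g/kg (db/db).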

[9] = target: T3, Muscarinic acetylcholine receptor M5 (Homo sapiens) (UniProt P08912); experiment: Agonist activity at M5R (unknown origin) expressed in HEK293 cells harboring luc2P/NFAT-RE plasmid at 10 uM after 6 to 8 hrs by luciferase reporter gene assay; format: cell-based; outline: as §2
T3 sequence (whole entry): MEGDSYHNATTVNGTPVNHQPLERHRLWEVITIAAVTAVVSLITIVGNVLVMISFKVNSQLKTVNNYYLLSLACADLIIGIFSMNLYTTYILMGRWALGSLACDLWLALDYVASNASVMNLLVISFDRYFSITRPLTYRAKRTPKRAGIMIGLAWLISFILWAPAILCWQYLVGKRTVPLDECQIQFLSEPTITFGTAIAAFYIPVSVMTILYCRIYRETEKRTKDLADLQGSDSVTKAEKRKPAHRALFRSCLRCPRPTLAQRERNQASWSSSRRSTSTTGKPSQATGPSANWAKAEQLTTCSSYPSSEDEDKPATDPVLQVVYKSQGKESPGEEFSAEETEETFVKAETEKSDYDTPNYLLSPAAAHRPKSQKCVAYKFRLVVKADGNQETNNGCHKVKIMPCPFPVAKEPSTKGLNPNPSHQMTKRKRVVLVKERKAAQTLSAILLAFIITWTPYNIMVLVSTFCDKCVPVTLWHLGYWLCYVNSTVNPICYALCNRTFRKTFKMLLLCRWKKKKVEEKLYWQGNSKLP

[10] = target: D(2) dopamine receptor (Homo sapiens) (UniProt P14416); experiment: Antagonist activity at Gi-coupled D2 receptor (unknown origin) expressed in HEK293T cells assessed as reduction in […] inhibition of forskolin-stimulated cAMP accumulation preincubated for 10 to 15 followed by […] for 10 mins and subsequent forskolin-stimulation by Glo-sensor assay; format: functional, cell-based
Chain of D(2) dopamine receptor (Homo sapiens) (P14416 whole entry): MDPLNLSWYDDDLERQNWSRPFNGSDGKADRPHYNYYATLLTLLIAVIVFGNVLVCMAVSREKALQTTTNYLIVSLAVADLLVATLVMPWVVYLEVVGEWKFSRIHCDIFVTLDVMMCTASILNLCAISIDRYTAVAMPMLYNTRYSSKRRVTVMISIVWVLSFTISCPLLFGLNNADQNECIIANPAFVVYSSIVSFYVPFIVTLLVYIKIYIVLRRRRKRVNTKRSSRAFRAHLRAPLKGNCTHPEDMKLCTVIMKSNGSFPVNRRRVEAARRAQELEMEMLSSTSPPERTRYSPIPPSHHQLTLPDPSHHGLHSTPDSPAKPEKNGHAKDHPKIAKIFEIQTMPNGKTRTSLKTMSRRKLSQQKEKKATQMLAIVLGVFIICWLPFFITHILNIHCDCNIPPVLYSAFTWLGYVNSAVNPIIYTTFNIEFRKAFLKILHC

[11] = Half life in C57BL/6J mouse brain at 20 mg/kg, po by LC-MS/MS analysis; format: ADME, organism-based; outline: as §1

COc1ccc(-c2nc(N)nc3c2CCCC3C)cc1 (racemic)
Ratio AUC [1]: 32.4% | Activity [2]: inactive | Vd/F [3]: 28.3 L/kg | Cmax [4]: 3333.3 ng/mL | inhibition [5]: inactive | t1/2 [6]: 1.2 h | Vd/F [7]: 28.5 L/kg | inhibition (INH) [8]: Not Active | Activity (Mus musculus): inactive | Activity [9]: inactive | inhibition [10]: inactive | half-life [11]: 1.1 h
